Assay results collected from several papers.
Protocols differ between the studies behind these lines.
KIT autoinhibited: Mast/stem cell growth factor receptor Kit, autoinhibited (KIT, Homo sapiens, UniProt P10721)
KIT A829P: Mast/stem cell growth factor receptor Kit (KIT, Homo sapiens, UniProt P10721, A829P)
KIT T670I/V559D: Mast/stem cell growth factor receptor Kit (KIT, Homo sapiens, UniProt P10721, T670I/V559D)
KIT L576P: Mast/stem cell growth factor receptor Kit (KIT, Homo sapiens, UniProt P10721, L576P)
KIT: Mast/stem cell growth factor receptor Kit (KIT, Homo sapiens, UniProt P10721)
KIT V559D: Mast/stem cell growth factor receptor Kit (KIT, Homo sapiens, UniProt P10721, V559D)
KIT V559D/V654A: Mast/stem cell growth factor receptor Kit (KIT, Homo sapiens, UniProt P10721, V559D/V654A)
KIT D816V: Mast/stem cell growth factor receptor Kit (KIT, Homo sapiens, UniProt P10721, D816V)
KIT D816H: Mast/stem cell growth factor receptor Kit (KIT, Homo sapiens, UniProt P10721, D816H)

O=C(c1ccc(Nc2ncc(Cl)c(-c3cc4ccccc4s3)n2)cc1)N1CCC(N2CCCC2)CC1 — remaining binding (KIT autoinhibited; binding; competition with immobilised ligand; 1 µM): 74%
CN(C)C(=O)Cn1cc(-c2nc(C3(c4ccc(-c5cnc(N)nc5)cc4)CC3)no2)cn1 — remaining binding (KIT A829P; cell-free assay; competition with immobilised ligand; 1 µM): 93%
CN(C)c1ncc(F)c(-c2cnn3ncccc23)n1 — remaining binding (KIT autoinhibited; binding; 1 µM): 73%
CN1CCN(c2ccc(Nc3nccc(-c4ccccc4)n3)cc2C(F)(F)F)CC1 — remaining binding (KIT T670I/V559D; binding; 10 µM): 0.15%
COc1cnc(Nc2cccc(S(N)(=O)=O)c2)nc1N1CCN(c2ccccc2)CC1 — remaining binding (KIT L576P; binding; competition with immobilised ligand; 1 µM): 80%
O=C(NCC1CCOCC1)c1n[nH]cc1NC(=O)c1c(F)cccc1F — remaining binding (KIT; binding; competition with immobilised ligand; 1 µM): 100%
Cc1nc(NC(=O)N2CCC[C@H]2C(N)=O)sc1-c1ccnc(C(C)(C)C(F)(F)F)c1 — remaining binding (KIT autoinhibited; binding; competition with immobilised ligand; 10 µM): 100%
c1cnn2ncc(-c3ccnc(N4CCC45COC5)n3)c2c1 — remaining binding (KIT V559D; binding; 1 µM): 78%
Nc1ncc2c(n1)-c1c([nH]c3ccc(C#CC4CC4)cc13)CCCC2 — remaining binding (KIT V559D/V654A; binding; competition with immobilised ligand; 1 µM): 100%
Cc1cnc(Nc2ccc(C(=O)N3CCC(N4CCCC4)CC3)cc2)nc1-c1cc2ccccc2s1 — remaining binding (KIT autoinhibited; binding; competition with immobilised ligand; 1 µM): 22%
CN1CCN(c2ccc(Nc3nccc(-c4cccc([N+](=O)[O-])c4)n3)cc2C(F)(F)F)CC1 — remaining binding (KIT L576P; binding; 10 µM): 0.05%
CCCOc1ccc([C@H]2[C@H](C(=O)O)[C@@H](c3ccc4c(c3)OCO4)CN2CC(=O)Nc2c(CC)cccc2CC)cc1 — remaining binding (KIT V559D/V654A; cell-free assay; competition with immobilised ligand; 1 µM): 98%
O=C(c1ccc(Nc2nccc(-c3cc4ccccc4s3)n2)cc1)N1CCC(N2CCCC2)CC1 — remaining binding (KIT D816V; binding; competition with immobilised ligand; 1 µM): 15%
N#Cc1ccccc1CSc1nnc2c(n1)[nH]c1ccccc12 — remaining binding (KIT D816V; binding; competition with immobilised ligand; 10 µM): 75%
CNC(=O)[C@@H]1CC[C@@H](n2c(-c3ccc4cnccc4c3)nc3ccc(C(=O)NCc4cccc(C(N)=O)c4)cc32)C1 — remaining binding (KIT; binding; competition with immobilised ligand; 1 µM): 100%
O=C(NCCCN1CCOCC1)c1ccc(Nc2ncc(Cl)c(-c3ccc(Cl)s3)n2)cc1 — remaining binding (KIT V559D; binding; competition with immobilised ligand; 1 µM): 0.05%
CC1CCCN1c1nccc(-c2cnn3ncccc23)n1 (stereo not shown) — remaining binding (KIT V559D/V654A; binding; 1 µM): 100%
O=C(O)[C@H]1[C@H](Cn2nnc3ccccc3c2=O)CC[C@@H]1C(=O)c1ccc(OCCC2CCOCC2)cc1 — remaining binding (KIT D816H; cell-free assay; competition with immobilised ligand; 1 µM): 80%
C=CC(=O)N1CCC(C(=O)NCC(=O)N2CCN(c3nc(-c4cnc(N)nc4C(F)F)nc(N4CCOCC4)n3)CC2)CC1 — remaining binding (KIT T670I/V559D; binding; competition with immobilised ligand; 1 µM): 82%
C[C@@H]1CCN(c2nccc(-c3cnn4ncccc34)n2)C1 — remaining binding (KIT D816H; binding; 1 µM): 79%
C[C@@H](c1ccc(-n2cnc3c(N)ncnc32)cc1)N1CCc2nn(C)c(Cc3ccccc3)c2C1=O — remaining binding (KIT T670I/V559D; binding; competition with immobilised ligand; 0.1 µM): 99%
Cc1c(NC(=O)c2cc(C(N)=O)nc3cc(F)ccc23)c(C(F)(F)F)nn1Cc1ccc(C(C)(C)C)cc1 — remaining binding (KIT D816H; cell-free assay; competition with immobilised ligand; 1 µM): 100%
O=C(c1ccc(Nc2ncc(Cl)c(-c3ccc(Cl)s3)n2)cc1)N1CCC(N2CCCC2)CC1 — remaining binding (KIT A829P; binding; competition with immobilised ligand; 1 µM): 4.3%
CN(C)c1nccc(-c2cnc3ncccn23)n1 — remaining binding (KIT D816H; binding; 1 µM): 52%
c1cncc(-c2cccc(Nc3nccc(NC4CCCCC4)n3)c2)c1 — remaining binding (KIT L576P; binding; competition with immobilised ligand; 10 µM): 0%
O=C(Nc1cccnn1)N1CCC(=Cc2cccc(Oc3ccc(C(F)(F)F)cn3)c2)CC1 — remaining binding (KIT T670I/V559D; cell-free assay; competition with immobilised ligand; 1 µM): 96%
N[C@H]1CCN(c2nccc(-c3cnn4ncccc34)n2)C1 — remaining binding (KIT V559D; binding; 1 µM): 87%
O=C(NCCCN1CCOCC1)c1ccc(Nc2nccc(-c3cc4ccccc4s3)n2)cc1 — remaining binding (KIT D816H; binding; competition with immobilised ligand; 1 µM): 20%
COc1ccc2c(c1)O[C@@H](c1ccc(OC)c(OC)c1)C[C@H]2NC(=O)C1(c2ccc3c(c2)OC(F)(F)O3)CC1 — remaining binding (KIT L576P; cell-free assay; competition with immobilised ligand; 1 µM): 92%
COc1cnc(Nc2cccc(S(N)(=O)=O)c2)nc1N1CCN(c2ccccc2)C(=O)C1 — remaining binding (KIT D816V; binding; competition with immobilised ligand; 1 µM): 90%
O=C(Nc1cccnn1)N1CC(C/C=C/c2cncc(Oc3ccc(C(F)(F)F)cn3)n2)C1 — remaining binding (KIT V559D/V654A; cell-free assay; competition with immobilised ligand; 1 µM): 100%
COc1ncc2cc3ccccc3nc2c1C#N — remaining binding (KIT A829P; cell-free assay; competition with immobilised ligand; 5 µM): 100%
CCN1CCN(Cc2ccc(C(=O)Nc3ccc(C)c(Oc4ccc5c(c4)CC(=O)N5)c3)cc2C(F)(F)F)CC1 — remaining binding (KIT; binding; competition with immobilised ligand; 1 µM): 0.85%
CN(CCCC(F)(F)F)c1nccc(-c2cnn3ncccc23)n1 — remaining binding (KIT V559D/V654A; binding; 1 µM): 100%
O=C(Nc1c[nH]nc1C(=O)NC1CCNCC1)c1cc(F)cc(F)c1 — remaining binding (KIT autoinhibited; binding; competition with immobilised ligand; 1 µM): 82%
Cc1cnn2ncc(-c3ccnc(N(C)C)n3)c2c1 — remaining binding (KIT V559D; binding; 1 µM): 100%
Cc1c(C(=O)O)cc(-c2ccc(C3CCNCC3)cc2)c2ccc(-c3ccc(C(F)(F)F)cc3)cc12 — remaining binding (KIT V559D; binding; competition with immobilised ligand; 1 µM): 100%
